Test results as given in PubChem BioAssay.
The source made the active and inactive calls.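 Rule for the calls, unless noted: active = viability at or below 30% in both replicate assays; inconclusive = viability at or below 30% in just one of the two assays; inactive = the rest.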

Tests used:
[1] = reducers of endogenous Her2 protein level, primary screen, SKBR3 breast tumor cells, AlphaScreen, ATP viability (AID 461;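 active = Her2 level under about 52% in both replicate screens, with viability over 70% of control, limit read from the data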;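 for Her2 level: lower value means less Her2 protein in the cells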;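 for viability: percent of carrier control wells set as 100% viability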); settings: 18-24 h, measured here: SKBR3 viability, ATP luminescence, at 10 µM
[2] = biological target: Receptor tyrosine-protein kinase erbB-2 (Homo sapiens) (UniProt P04626); test: as above; settings: 18-24 h, at 10 µM, stronger effect = lower value
[3] = SK-BR-3 cell growth inhibitors, pilot screen, 24 h, human (AID 572;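 active = viability at or below 10% of carrier control in both of two separate runs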;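 note: compound exposure lasted between 18 and 24 h rather than exactly 24 h; 100% = carrier-treated control wells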); settings: SK-BR-3 viability, CellTiter-Glo luminescence, at 10 µM, stronger effect = lower value
[4] = HUVEC growth inhibition – cell-based, human, primary screen (AID 575); settings: HUVEC proliferation, CellTiter-Glo luminescence, 72 h; at 10 µM; stronger effect = lower value;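 note: 100% = median of untreated cell wells with 0.1% DMSO on each plate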
Method in brief: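 Test system – primary HUVEC, no more than 12 passages · Dosing – one dose, 10 µM final, 0.1% DMSO · Times – 72 h treatment at 37 °C · Measured by – ATP-based CellTiter-Glo luminescent read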

[5] = growth inhibitors of H69AR lung tumor, primary screen, human, duplicate replicates (AID 580;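 active = viability at or under a set limit in both replicates, limit being median viability minus 3 SD, cut at about 48% in these data, passing the limit was not always enough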;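 note: 100% = mean luminescence of untreated wells and 0% = no signal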); settings: H69AR lung tumor cells viability, ATP luminescence, 72 h; at 10 µM; stronger effect = lower value
[6] = reversal of MRP1-mediated doxorubicin resistance, pilot screen, H69AR cells, doxorubicin co-treatment (AID 601;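 active = viability loss from added drug above about 55%, and viability with drug at most 40%, in both replicates, limit read from the data, passing the limit was not always enough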); settings: CellTiter-Glo, 72 h, at 10 µM; for differential viability (reversal): stronger effect = higher value
[7] = 384-well plate pilot, post-Golgi transport modulator project, inhibition of yeast transport mutant growth (AID 636; in the data active = inhibition above about 31%); settings: absorbance 615 nm, about 18 h, stronger effect = higher value
[8] = growth suppression of yeast trafficking mutant, preliminary HTS, modulators of trafficking downstream of Golgi apparatus project, 1536-format plate, OD 615 nm (AID 637; in the data active = inhibition above about 30%); settings: yeast transport mutant growth, absorbance 615 nm, 18 h; stronger effect = higher value
[9] = H69AR cells + 2 uM doxorubicin, measured here: viability with 2 uM doxorubicin, stronger effect = lower value
[10] = H69AR cells, compound alone cytotoxicity

Receptor tyrosine-protein kinase erbB-2 (Homo sapiens), sequence (P04626 whole entry, looked up): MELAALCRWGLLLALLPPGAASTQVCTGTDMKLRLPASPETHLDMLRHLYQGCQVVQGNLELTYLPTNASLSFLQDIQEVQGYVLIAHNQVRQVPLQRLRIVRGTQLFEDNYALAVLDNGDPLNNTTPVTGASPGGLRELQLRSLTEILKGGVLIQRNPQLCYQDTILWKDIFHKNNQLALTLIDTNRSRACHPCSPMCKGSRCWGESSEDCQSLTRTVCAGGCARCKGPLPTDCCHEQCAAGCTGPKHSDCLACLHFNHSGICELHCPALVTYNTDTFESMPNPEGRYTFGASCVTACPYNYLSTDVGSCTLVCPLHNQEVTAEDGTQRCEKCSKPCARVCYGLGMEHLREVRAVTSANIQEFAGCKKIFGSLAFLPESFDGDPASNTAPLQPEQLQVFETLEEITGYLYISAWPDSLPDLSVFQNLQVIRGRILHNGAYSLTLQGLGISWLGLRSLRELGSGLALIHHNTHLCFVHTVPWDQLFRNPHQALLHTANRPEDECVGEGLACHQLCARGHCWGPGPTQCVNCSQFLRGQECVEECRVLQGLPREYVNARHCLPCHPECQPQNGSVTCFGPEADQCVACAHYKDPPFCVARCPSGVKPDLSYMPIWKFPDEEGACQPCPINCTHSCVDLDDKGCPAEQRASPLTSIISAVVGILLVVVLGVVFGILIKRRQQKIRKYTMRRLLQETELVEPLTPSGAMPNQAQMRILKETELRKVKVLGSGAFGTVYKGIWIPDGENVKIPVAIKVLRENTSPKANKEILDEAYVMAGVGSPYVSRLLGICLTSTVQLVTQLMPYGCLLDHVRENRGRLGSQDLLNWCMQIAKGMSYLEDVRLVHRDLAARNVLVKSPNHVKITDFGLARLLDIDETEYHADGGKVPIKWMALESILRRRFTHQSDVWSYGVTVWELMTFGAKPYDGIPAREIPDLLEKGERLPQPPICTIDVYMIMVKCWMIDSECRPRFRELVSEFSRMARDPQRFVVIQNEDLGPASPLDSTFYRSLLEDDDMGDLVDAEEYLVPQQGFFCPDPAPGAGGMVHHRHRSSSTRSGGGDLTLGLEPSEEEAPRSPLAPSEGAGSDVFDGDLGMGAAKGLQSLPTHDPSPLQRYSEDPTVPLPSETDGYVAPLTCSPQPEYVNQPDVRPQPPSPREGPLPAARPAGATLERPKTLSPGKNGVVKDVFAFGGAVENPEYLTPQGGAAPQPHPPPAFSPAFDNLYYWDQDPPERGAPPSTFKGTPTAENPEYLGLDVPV

| SMILES | viability [1] | Her2 level [2] | viability [3] | viability [4] | viability [5] | differential viability (reversal) ([6]; H69AR cells + 2 uM doxorubicin) | viability [6, 9] | viability [6, 10] | inhibition [7] | inhibition [8] |
| --- | --- | --- | --- | --- | --- | --- | --- | --- | --- | --- |
| CCSc1nc2c(c(=O)n1CC)SC(C)C2 (stereo not given) | 102% | 86.5% (inactive) | 102% (inactive) | 111% (inactive) | 94.1% (inactive) | 6.39% (inactive) | 87.7% | 94.1% | -5.47% (inactive) | 6.07% (inactive) |
| COc1ccc(CN(CC(=O)NCC2CCCO2)C(=O)CNS(=O)(=O)c2ccc(C)cc2)cc1 (stereo not given) | 107% | 102% (inactive) | 107% (inactive) | 96.3% (inactive) | 97.2% (inactive) | 2.2% (inactive) | 95% | 97.2% | -0.53% (inactive) | -6.23% (inactive) |
| COc1ccccc1Oc1coc2c(CN3CCN(C)CC3)c(O)ccc2c1=O | 102% | 111% (inactive) | 102% (inactive) | 96.1% (inactive) | 99.5% (inactive) | 14.9% (inactive) | 84.7% | 99.5% | -1.82% (inactive) | 1% (inactive) |
| O=C(Nc1ccc(Cl)cc1)C1CC=CCC1C(=O)OCC(F)(F)C(F)F (stereo not given) | 93% | 92.5% (inactive) | 93% (inactive) | 103% (inactive) | 94.6% (inactive) | 7.29% (inactive) | 87.3% | 94.6% | -6.89% (inactive) | -3% (inactive) |
| Cn1c(=O)[nH]c(=O)c2[nH]c(CN3CCN(C(=O)c4ccco4)CC3)nc21 | 98.5% | 80% (inactive) | 98.5% (inactive) | 90.3% (inactive) | 107% (inactive) | 13.8% (inactive) | 92.9% | 107% | -1.58% (inactive) | 0.73% (inactive) |
| CCN(CCNC(=O)CS(=O)(=O)Cc1nc(-c2cccc(OC)c2)oc1C)c1ccccc1 | 97.5% | 105% (inactive) | 97.5% (inactive) | 78.4% (inactive) | 99% (inactive) | -10.6% (inactive) | 110% | 99% | -6.67% (inactive) | -0.48% (inactive) |
| Cn1cc(CC(=O)Nc2cccc(C#N)c2)c2ccccc21 | 101% | 87.5% (inactive) | 101% (inactive) | 97.7% (inactive) | 104% (inactive) | 12.6% (inactive) | 91.7% | 104% | -4.61% (inactive) | -2.22% (inactive) |
| Cc1cc(SCC(N)=O)nc(SCC(=O)c2ccccc2)n1 | 92.5% | 89% (inactive) | 92.5% (inactive) | 106% (inactive) | 99.8% (inactive) | 10.1% (inactive) | 89.7% | 99.8% | -0.53% (inactive) | -5.08% (inactive) |
| O=C(OCc1cc2ccccc2[nH]c1=O)c1ccncc1 | 90.5% | 89% (inactive) | 90.5% (inactive) | 76.4% (inactive) | 79.2% (inactive) | -10.5% (inactive) | 89.7% | 79.2% | -4.34% (inactive) | -2.74% (inactive) |
| C#CCNc1c(C)c(C)nc2ncnn12 | 104% | 97% (inactive) | 104% (inactive) | 126% (inactive) | 104% (inactive) | 18.7% (inactive) | 85.3% | 104% | -5.07% (inactive) | 11.5% (inactive) |
| CN(C)S(=O)(=O)c1ccc(S(=O)(=O)Nc2ccc3c(c2)oc2ccccc23)cc1 | 79.5% | 97% (inactive) | 79.5% (inactive) | 59.2% (inactive) | 73.2% (inactive) | -2.9% (inactive) | 76.1% | 73.2% | 2.11% (inactive) | -3.64% (inactive) |
| CSCCC(NS(=O)(=O)c1ccc2c(c1)oc(=O)n2C)C(=O)NC1CCCCC1 (stereo not given) | 91% | 110% (inactive) | 91% (inactive) | 87.4% (inactive) | 103% (inactive) | 12.6% (inactive) | 90.1% | 103% | 0.9% (inactive) | -3.17% (inactive) |
| Cc1cc(C)n2cc(CSc3nnnn3C)nc2n1 | 84.5% | 92% (inactive) | 84.5% (inactive) | 87.8% (inactive) | 85.7% (inactive) | -0.355% (inactive) | 86% | 85.7% | 0.51% (inactive) | 6.17% (inactive) |
| COc1ccc(C(=O)N(Cc2ccco2)C(C(=O)NC2CCCC2)c2ccc(O)cc2)cc1OC (stereo not given) | 77.5% | 85% (inactive) | 77.5% (inactive) | 76.8% (inactive) | 78.8% (inactive) | -1.66% (inactive) | 80.4% | 78.8% | -1.32% (inactive) | -8% (inactive) |
| CCOC(=O)Cn1nc(-c2ccc(C)cc2)ccc1=O | 99% | 115% (inactive) | 99% (inactive) | 94.1% (inactive) | 100% (inactive) | 15.4% (inactive) | 84.6% | 100% | -5.32% (inactive) | 7.21% (inactive) |
| COC(=O)c1ccc(NC(=O)C2CC(=O)N(c3cc(C)ccc3C)C2)cc1 (stereo not given) | 97% | 99.5% (inactive) | 97% (inactive) | 96.3% (inactive) | 89.8% (inactive) | 3.6% (inactive) | 86.2% | 89.8% | -1.76% (inactive) | 13.7% (inactive) |
| CCOC(=O)N1CCN(c2c(NCCN(C)Cc3ccccc3)c(=O)c2=O)CC1 | 98% | 95% (inactive) | 98% (inactive) | 84.3% (inactive) | 99% (inactive) | 6.12% (inactive) | 92.9% | 99% | 0.27% (inactive) | -2.3% (inactive) |
| Cc1cccc(Nc2nc(N)nc(CN3CCC(C(N)=O)CC3)n2)c1C | 89% | 89% (inactive) | 89% (inactive) | 105% (inactive) | 98.1% (inactive) | 12.8% (inactive) | 85.2% | 98.1% | -5.58% (inactive) | -3.49% (inactive) |
| CCn1cc(C(=O)NCCCOC)c(=O)c2cc(S(=O)(=O)N(C)C3CCCCC3)ccc21 | 87% | 114% (inactive) | 87% (inactive) | 101% (inactive) | 90.8% (inactive) | -13% (inactive) | 104% | 90.8% | -0.9% (inactive) | -5.33% (inactive) |
| Cc1cc(C(=O)NCCN2CCN(c3cccc(Cl)c3)CC2)n(-c2ccccc2)n1 | 98% | 91.5% (inactive) | 98% (inactive) | 42.3% (inactive) | 23.7% (active) | -24.5% (inactive) | 48.2% | 23.7% | -4.8% (inactive) | -1.48% (inactive) |
| CCOC(=O)c1[nH]c(C)c(C(=O)N(C)C)c1C | 110% | 88.5% (inactive) | 110% (inactive) | 103% (inactive) | 95.6% (inactive) | -0.97% (inactive) | 96.6% | 95.6% | -5.79% (inactive) | -7.3% (inactive) |
| CC(C)Oc1ccc(-c2nn(-c3ccccc3)cc2/C=c2\sc3ncnn3c2=O)cc1 | 84% | 106% (inactive) | 84% (inactive) | 71.5% (inactive) | 98.1% (inactive) | 8.19% (inactive) | 89.9% | 98.1% | 5.92% (inactive) | -1.82% (inactive) |
| Cc1ccccc1C(=O)NC1CCN(CC(=O)Nc2nccs2)CC1 | 92.5% | 96% (inactive) | 92.5% (inactive) | 88.8% (inactive) | 97.8% (inactive) | 11.6% (inactive) | 86.2% | 97.8% | -0.67% (inactive) | 5.08% (inactive) |
| COc1ccccc1S(=O)(=O)n1cc(Cc2ccccc2)c(N)n1 | 96.5% | 86% (inactive) | 96.5% (inactive) | 96.4% (inactive) | 104% (inactive) | 5.54% (inactive) | 98.5% | 104% | -2.37% (inactive) | -6.51% (inactive) |
| Cc1cc(NS(=O)(=O)c2ccccc2)n(-c2ccccc2)n1 | 106% | 95.5% (inactive) | 106% (inactive) | 85.2% (inactive) | 96.2% (inactive) | -2.34% (inactive) | 98.6% | 96.2% | -4.13% (inactive) | 2.1% (inactive) |
| CCCS(=O)(=O)NCCc1cc2cc(C)c(C)cc2[nH]c1=O | 106% | 90% (inactive) | 106% (inactive) | 101% (inactive) | 96.3% (inactive) | 8.55% (inactive) | 87.7% | 96.3% | -8.22% (inactive) | -0.63% (inactive) |
| CSc1nnc(-c2ccc(NC(=O)CCc3ccccc3)cc2)n1C | 91.5% | 82.5% (inactive) | 91.5% (inactive) | 111% (inactive) | 87% (inactive) | -2.53% (inactive) | 89.5% | 87% | -4.59% (inactive) | 3.11% (inactive) |
| Cc1ccc(-c2noc(-c3ccccc3C(=O)NCC3CCCO3)n2)cc1 (stereo not given) | 91% | 107% (inactive) | 91% (inactive) | 100% (inactive) | 100% (inactive) | 5.99% (inactive) | 94.4% | 100% | -0.13% (inactive) | -3.97% (inactive) |
| O=C(c1ccc(Cl)cc1)N(Cc1cccs1)C1CCS(=O)(=O)C1 (stereo not given) | 100% | 138% (inactive) | 100% (inactive) | 117% (inactive) | 89.2% (inactive) | -8.41% (inactive) | 97.6% | 89.2% | -3.29% (inactive) | 7.7% (inactive) |
